# Assays:
# [1] = tested on: patients with type 2 diabetes mellitus; assay: Derived creatinine clearance; assay type: in vivo, human
# In short: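 Derived creatinine clearance was calculated from urinary creatinine concentration and volume in timed urine fractions, together with plasma creatinine. It is expressed as […] and given as change from baseline. Dosing was oral, once daily with 240 mL water: a single dose on day 1, then daily on days 3–9.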
# SGLT1 = details: in vitro; cited from earlier work
# [2] = Pharmacokinetics in plasma and urine; assay type: in vivo, human
# In short: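 Plasma was sampled pre-dose on days −2, −1, 1, 2, 3 and 5–9, up to 48 h after the day 1 single dose and up to 72 h after the day 9 dose. Urine was collected on days 1 and 9. Analysis was by HPLC–MS/MS (LLOQ 1.11 nmol/L plasma, 4.44 nmol/L urine). AUC used linear-up/log-down trapezoids. Steady state was assessed from day 5–9 troughs with a log-scale repeated-measures model. n = 36.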
# [3] = tested on: patients with type 2 diabetes mellitus; assay: Oral glucose tolerance test, glucose AUEC1-5; assay type: in vivo, human; details: for Glucose AUEC1–5, change from baseline to day 9: baseline day −1
# In short: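 For the OGTT, 75 g glucose solution was given after an overnight fast on days −1, 1 and 9, with the test compound or placebo given orally once daily. Glucose AUEC was calculated over 1–5 h after OGTT. Change is from baseline on day −1. Patients were randomized 3:1 to active or placebo per dose group. Analysis was descriptive.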
# [4] = tested on: patients with type 2 diabetes mellitus; assay: Safety and tolerability; assay type: in vivo, human; details: for Diarrhea / Headache / Hypoglycemia / Patients with any AE / Pruritus: N = 9
# In short: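 This was a double-blind, multiple rising dose trial with patients randomized 3:1 to active or placebo per dose group. Oral dosing was once daily: a single dose on day 1, then days 3–9. Adverse events were recorded, and relatedness was investigator-defined. Hypoglycemia was defined as blood glucose <3.5 mmol/L. An end-of-study examination was done on days 15–21. Analysis was descriptive, randomized set (n = 48).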
# [5] = tested on: patients with type 2 diabetes mellitus; assay: Weighted mean daily glucose; assay type: in vivo, human
# In short: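 Eight-point weighted mean daily glucose was calculated as the 24 h glucose AUEC0–24 divided by 24 h. It was measured under standardized meals without OGTT on day −2 (baseline) and day 8, after multiple once-daily oral doses. Change from baseline is given as least squares means. Analysis used the treated set.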
structure (smiles),measurement,setting,value
OC[C@H]1O[C@@H](c2ccc(Cl)c(Cc3ccc(O[C@H]4CCOC4)cc3)c2)[C@H](O)[C@@H](O)[C@@H]1O [Empagliflozin],"Change from baseline in derived creatinine clearance, mean (SD)","[1]; 2.5 mg qd, 16 h",−57.0 (59.4) mL/min 1.73 m^2
same,"Change from baseline in derived creatinine clearance, mean (SD)","[1]; 2.5 mg qd, 166 h, n = 7",360 (620) mL/min 1.73 m^2
same,"Change from baseline in derived creatinine clearance, mean (SD)","[1]; 2.5 mg qd, 184 h",−20.3 (59.2) mL/min 1.73 m^2
same,"Change from baseline in derived creatinine clearance, mean (SD)","[1]; 10 mg qd, 16 h",−28.7 (34.2) mL/min 1.73 m^2
same,"Change from baseline in derived creatinine clearance, mean (SD)","[1]; 10 mg qd, 166 h",12.8 (54.7) mL/min 1.73 m^2
same,"Change from baseline in derived creatinine clearance, mean (SD)","[1]; 10 mg qd, 184 h",−38.4 (36.4) mL/min 1.73 m^2
same,"Change from baseline in derived creatinine clearance, mean (SD)","[1]; 25 mg qd, 16 h",−89.2 (43.2) mL/min 1.73 m^2
same,"Change from baseline in derived creatinine clearance, mean (SD)","[1]; 25 mg qd, 166 h",−40.3 (61.7) mL/min 1.73 m^2
same,"Change from baseline in derived creatinine clearance, mean (SD)","[1]; 25 mg qd, 184 h",−52.4 (45.5) mL/min 1.73 m^2
same,"Change from baseline in derived creatinine clearance, mean (SD)","[1]; 100 mg qd, 16 h",−21.0 (59.3) mL/min 1.73 m^2
same,"Change from baseline in derived creatinine clearance, mean (SD)","[1]; 100 mg qd, 166 h",−10.6 (58.0) mL/min 1.73 m^2
same,"Change from baseline in derived creatinine clearance, mean (SD)","[1]; 100 mg qd, 184 h",−14.4 (55.3) mL/min 1.73 m^2
same,Selectivity for SGLT2 over SGLT1,SGLT1,"> 2,500 fold"
same,Accumulation at steady state,[2]; 2.5–100 mg qd,up to 23%
same,half-life,"[2]; human, plasma, oral, Mean t 1/2 at steady state, day 9, range over 2.5–100 mg qd",10.3 to 18.8 h
same,Tmax,"[2]; human, plasma, po",1.5 to 3 h
same,Steady state reached by,"[2]; repeated once-daily dosing, trough concentrations days 5–8",≤ 5 days
same,"Mean (SD) glucose AUEC1–5, Day 9","[3]; 2.5 mg qd, after OGTT",713 (216) mg h/dL
same,"Glucose AUEC1–5, change from baseline to day 9","[3]; 2.5 mg qd, after OGTT",23.1%
same,"Glucose AUEC1–5, change from baseline to day 9","[3]; 10 mg qd, after OGTT",27.5%
same,"Mean (SD) glucose AUEC1–5, Day 9","[3]; 10 mg qd, n = 8, after OGTT",655 (144) mg h/dL
same,"Mean (SD) glucose AUEC1–5, Day 9","[3]; 25 mg qd, after OGTT",679 (109) mg h/dL
same,"Glucose AUEC1–5, change from baseline to day 9","[3]; 25 mg qd, after OGTT",23.0%
same,"Mean (SD) glucose AUEC1–5, Day 9","[3]; 100 mg qd, after OGTT",817 (126) mg h/dL
same,"Glucose AUEC1–5, change from baseline to day 9","[3]; 100 mg qd, after OGTT",22.9%
same,Diarrhea,[4]; 2.5 mg qd,2 (22.2) n (%)
same,Headache,[4]; 2.5 mg qd,0 n (%)
same,Hypoglycemia,[4]; 2.5 mg qd,0 n (%)
same,Patients with any AE,[4]; 2.5 mg qd,6 (66.7) n (%)
same,Pruritus,[4]; 2.5 mg qd,1 (11.1) n (%)
same,Diarrhea,[4]; 10 mg qd,0 n (%)
same,Headache,[4]; 10 mg qd,1 (11.1) n (%)
same,Hypoglycemia,[4]; 10 mg qd,2 (22.2) n (%)
same,Patients with any AE,[4]; 10 mg qd,5 (55.6) n (%)
same,Pruritus,[4]; 10 mg qd,0 n (%)
same,Diarrhea,[4]; 25 mg qd,0 n (%)
same,Headache,[4]; 25 mg qd,2 (22.2) n (%)
same,Hypoglycemia,[4]; 25 mg qd,1 (11.1) n (%)
same,Patients with any AE,[4]; 25 mg qd,5 (55.6) n (%)
same,Pruritus,[4]; 25 mg qd,1 (11.1) n (%)
same,Diarrhea,[4]; 100 mg qd,0 n (%)
same,Headache,[4]; 100 mg qd,0 n (%)
same,Hypoglycemia,[4]; 100 mg qd,0 n (%)
same,Patients with any AE,[4]; 100 mg qd,3 (33.3) n (%)
same,Pruritus,[4]; 100 mg qd,0 n (%)
same,Frequency of AEs,[4]; all patients receiving empagliflozin,52.8%
same,Patients with hypoglycemic events (blood glucose <3.5 mmol/L),"[4]; all within 5 h of OGTT administration, moderate intensity",Three
same,Patients with AE leading to discontinuation of study treatment,"[4]; cellulitis, moderate intensity, not believed related to study medication",1 patient
same,Tolerability,[4]; multiple once-daily oral doses 2.5–100 mg,well tolerated
same,Fatalities or serious AEs,[4]; treatment period,no fatalities or serious AEs
same,Urinary tract or genital tract infections,[4]; treatment period,No urinary tract or genital tract infections were reported
same,"Mean MDG (SD), Day 8","[5]; 2.5 mg qd, without OGTT",134 (42.7) mg/dL
same,"Mean MDG change from baseline to day 8, difference to placebo","[5]; 2.5 mg qd, without OGTT","−15.5, p < 0.05 mg/dL"
same,"Mean MDG, mean (least squares) change from baseline to day 8","[5]; 2.5 mg qd, without OGTT, baseline day −2",-29.0 mg/dL
same,"Mean MDG (SD), Day 8","[5]; 10 mg qd, n = 8, without OGTT",124 (18.9) mg/dL
same,"Mean MDG change from baseline to day 8, difference to placebo","[5]; 10 mg qd, without OGTT","−23.5, p < 0.01 mg/dL"
